According to ChEMBL document CHEMBL1811883, “The combination of 4-anilinoquinazoline and cinnamic acid: a novel mode of binding to the epidermal growth factor receptor tyrosine kinase” (Bioorg Med Chem, 2011):
Converted amounts (≈) assume the structure as drawn.

Columns and labels:
A549 = assay: Antiproliferative activity against human A549 cells after 48 hrs by MTT assay; assay type: functional, cell-based; details: A549, 48 h
How it was run: (§1)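 Cells exposed to compound at final concentrations from 0.01 to 100 (µg/mL per text) for 48 h. MTT (5 mg/mL in PBS) added for 6 h, then 10% SDS in 0.01 N HCl for a further 4 h at 37 °C. Absorbance read at 570 nm; survival expressed relative to untreated cells.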

B16-F10 = assay: Antiproliferative activity against mouse B16F10 cells assessed as inhibition of serum-stimulated cell growth after 48 hrs by MTT assay; assay type: functional, cell-based; details: B16-F10, 48 h; how it was run: as §1
[1] = target: Epidermal growth factor receptor (Homo sapiens, UniProt P00533); assay: Inhibition of recombinant EGFR expressed in baculovirus infected Sf9 cells after 1 hr by DELFIA/time-resolved fluorimetry assay
A431 (Homo sapiens) = assay: Antiproliferative activity against human A431 cells expressing EGFR assessed as inhibition of basal cell growth after 48 hrs by MTT assay; details: A431, 48 h

Epidermal growth factor receptor, sequence (P00533 whole entry): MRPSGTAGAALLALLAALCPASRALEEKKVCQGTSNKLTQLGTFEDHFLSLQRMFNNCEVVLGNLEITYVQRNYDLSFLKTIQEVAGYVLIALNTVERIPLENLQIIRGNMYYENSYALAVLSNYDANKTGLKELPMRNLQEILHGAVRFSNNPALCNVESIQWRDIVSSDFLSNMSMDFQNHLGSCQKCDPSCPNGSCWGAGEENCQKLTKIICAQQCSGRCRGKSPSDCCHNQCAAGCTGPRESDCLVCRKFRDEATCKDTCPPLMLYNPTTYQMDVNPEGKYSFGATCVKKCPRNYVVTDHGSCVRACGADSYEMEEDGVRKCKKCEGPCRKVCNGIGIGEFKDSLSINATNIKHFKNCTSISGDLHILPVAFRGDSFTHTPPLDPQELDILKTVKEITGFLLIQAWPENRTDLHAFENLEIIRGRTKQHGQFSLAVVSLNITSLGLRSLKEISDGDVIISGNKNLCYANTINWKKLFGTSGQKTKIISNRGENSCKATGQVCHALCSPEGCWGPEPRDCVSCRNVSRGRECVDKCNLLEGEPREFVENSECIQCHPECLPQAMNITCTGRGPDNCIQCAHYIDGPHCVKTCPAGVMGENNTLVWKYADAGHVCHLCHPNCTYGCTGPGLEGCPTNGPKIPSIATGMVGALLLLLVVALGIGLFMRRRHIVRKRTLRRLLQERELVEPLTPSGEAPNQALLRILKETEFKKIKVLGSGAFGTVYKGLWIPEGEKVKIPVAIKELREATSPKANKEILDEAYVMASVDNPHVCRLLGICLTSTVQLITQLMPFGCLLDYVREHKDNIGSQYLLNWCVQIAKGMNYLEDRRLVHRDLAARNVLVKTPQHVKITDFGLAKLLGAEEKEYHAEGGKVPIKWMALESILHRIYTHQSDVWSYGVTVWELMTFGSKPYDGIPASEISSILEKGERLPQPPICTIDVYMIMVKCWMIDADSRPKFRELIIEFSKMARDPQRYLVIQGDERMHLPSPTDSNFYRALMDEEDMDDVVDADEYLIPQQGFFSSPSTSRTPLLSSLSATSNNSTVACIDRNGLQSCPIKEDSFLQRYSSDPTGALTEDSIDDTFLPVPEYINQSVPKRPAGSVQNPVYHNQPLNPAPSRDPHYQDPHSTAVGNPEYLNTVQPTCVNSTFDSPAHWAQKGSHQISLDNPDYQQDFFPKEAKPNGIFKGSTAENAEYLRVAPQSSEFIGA

| SMILES | IC50 (A549) | IC50 (B16-F10) | IC50 [1] | IC50 (A431 (Homo sapiens)) |
| --- | --- | --- | --- | --- |
| O=C(/C=C/c1ccccc1)Nc1ccc2ncnc(Nc3cccc(Br)c3)c2c1 | 3.96 µg/mL (≈ 8.89 µM) | 1.45 µg/mL (≈ 3.26 µM) | – | – |
| O=C(/C=C/c1ccc(Cl)cc1)Nc1ccc2ncnc(Nc3cccc(Br)c3)c2c1 | 1.06 µg/mL (≈ 2.21 µM) | 0.38 µg/mL (≈ 0.792 µM) | 1.21 µM | – |
| O=C(/C=C/c1ccccc1Cl)Nc1ccc2ncnc(Nc3cccc(Br)c3)c2c1 | 6.63 µg/mL (≈ 13.8 µM) | 2 µg/mL (≈ 4.17 µM) | – | – |
| O=C(/C=C/c1ccc(Br)cc1)Nc1ccc2ncnc(Nc3cccc(Br)c3)c2c1 | 15.3 µg/mL (≈ 29.2 µM) | 10.7 µg/mL (≈ 20.3 µM) | – | – |
| O=C(/C=C/c1ccccc1Br)Nc1ccc2ncnc(Nc3cccc(Br)c3)c2c1 | 2.38 µg/mL (≈ 4.54 µM) | 0.92 µg/mL (≈ 1.76 µM) | 4.28 µM | – |
| COc1ccc(/C=C/C(=O)Nc2ccc3ncnc(Nc4cccc(Br)c4)c3c2)cc1 | 3.36 µg/mL (≈ 7.07 µM) | 1.24 µg/mL (≈ 2.61 µM) | 7.22 µM | – |
| COc1ccccc1/C=C/C(=O)Nc1ccc2ncnc(Nc3cccc(Br)c3)c2c1 | 3.55 µg/mL (≈ 7.47 µM) | 1.28 µg/mL (≈ 2.69 µM) | 7.71 µM | – |
| COc1cccc(/C=C/C(=O)Nc2ccc3ncnc(Nc4cccc(Br)c4)c3c2)c1 | 2.05 µg/mL (≈ 4.31 µM) | 0.87 µg/mL (≈ 1.83 µM) | 6.02 µM | – |
| O=C(/C=C/c1cccs1)Nc1ccc2ncnc(Nc3cccc(Br)c3)c2c1 | 4.66 µg/mL (≈ 10.3 µM) | 2.51 µg/mL (≈ 5.56 µM) | – | – |
| Cc1ccc(/C=C/C(=O)Nc2ccc3ncnc(Nc4cccc(Br)c4)c3c2)cc1 | 3.01 µg/mL (≈ 6.55 µM) | 1.39 µg/mL (≈ 3.03 µM) | – | – |
| O=C(/C=C/c1ccc([N+](=O)[O-])cc1)Nc1ccc2ncnc(Nc3cccc(Br)c3)c2c1 | 1.85 µg/mL (≈ 3.77 µM) | 0.981 µg/mL (≈ 2 µM) | 5.16 µM | 1.34 µM |
| O=C(/C=C/c1ccccc1[N+](=O)[O-])Nc1ccc2ncnc(Nc3cccc(Br)c3)c2c1 | 0.92 µg/mL (≈ 1.88 µM) | 0.338 µg/mL (≈ 0.689 µM) | 1.02 µM | 0.98 µM |
| O=C(/C=C/c1ccccc1)Nc1ccc2ncnc(Nc3cccc(Cl)c3)c2c1 | 1.58 µg/mL (≈ 3.94 µM) | 0.68 µg/mL (≈ 1.7 µM) | 3.61 µM | – |
| O=C(/C=C/c1ccc(Cl)cc1)Nc1ccc2ncnc(Nc3cccc(Cl)c3)c2c1 | 12.4 µg/mL (≈ 28.6 µM) | 9.97 µg/mL (≈ 22.9 µM) | – | – |
| O=C(/C=C/c1ccccc1Cl)Nc1ccc2ncnc(Nc3cccc(Cl)c3)c2c1 | 4.58 µg/mL (≈ 10.5 µM) | 1.74 µg/mL (≈ 4 µM) | – | – |
| O=C(/C=C/c1ccc(Br)cc1)Nc1ccc2ncnc(Nc3cccc(Cl)c3)c2c1 | 1.86 µg/mL (≈ 3.88 µM) | 0.75 µg/mL (≈ 1.56 µM) | 3.49 µM | – |
| O=C(/C=C/c1ccccc1Br)Nc1ccc2ncnc(Nc3cccc(Cl)c3)c2c1 | 5.63 µg/mL (≈ 11.7 µM) | 1.65 µg/mL (≈ 3.44 µM) | – | – |
| COc1cccc(/C=C/C(=O)Nc2ccc3ncnc(Nc4cccc(Cl)c4)c3c2)c1 | 2.58 µg/mL (≈ 5.99 µM) | 1.05 µg/mL (≈ 2.44 µM) | 6.63 µM | – |
| O=C(/C=C/c1cccs1)Nc1ccc2ncnc(Nc3cccc(Cl)c3)c2c1 | 9.23 µg/mL (≈ 22.7 µM) | 4.26 µg/mL (≈ 10.5 µM) | – | – |
| Cc1ccc(/C=C/C(=O)Nc2ccc3ncnc(Nc4cccc(Cl)c4)c3c2)cc1 | 6.03 µg/mL (≈ 14.5 µM) | 2.02 µg/mL (≈ 4.87 µM) | – | – |
| O=C(/C=C/c1cccc2ccccc12)Nc1ccc2ncnc(Nc3cccc(Cl)c3)c2c1 | 1.49 µg/mL (≈ 3.3 µM) | 0.671 µg/mL (≈ 1.49 µM) | 2.81 µM | – |
| O=C(/C=C/c1ccc([N+](=O)[O-])cc1)Nc1ccc2ncnc(Nc3cccc(Cl)c3)c2c1 | 5.26 µg/mL (≈ 11.8 µM) | 2.05 µg/mL (≈ 4.6 µM) | 3.45 µM | 2.13 µM |
| O=C(/C=C/c1ccccc1[N+](=O)[O-])Nc1ccc2ncnc(Nc3cccc(Cl)c3)c2c1 | 0.78 µg/mL (≈ 1.75 µM) | 0.3 µg/mL (≈ 0.673 µM) | – | 0.75 µM |
| O=C(/C=C/c1cccc([N+](=O)[O-])c1)Nc1ccc2ncnc(Nc3cccc(Br)c3)c2c1 | – | – | 0.12 µM | 0.33 µM |
| O=C(/C=C/c1cccc([N+](=O)[O-])c1)Nc1ccc2ncnc(Nc3cccc(Cl)c3)c2c1 | – | – | 0.19 µM | 0.49 µM |
| Nc1ccc2ncnc(Nc3cccc(Cl)c3)c2c1 | – | – | – | 47 µM |
| Nc1ccc2ncnc(Nc3cccc(Br)c3)c2c1 | – | – | – | 42 µM |
| C#Cc1cccc(Nc2ncnc3cc(OCCOC)c(OCCOC)cc23)c1 [ERLOTINIB] | – | 0.02 µg/mL (≈ 0.0508 µM) | – | – |
